Assay results: PubChem BioAssay AID540281 (Sanford-Burnham Center for Chemical Genomics, 2011)
About 1,500 (60%) of roughly 2,500 compounds were called active.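 How the source made its calls: active means inhibition of at least 30% at 20 µM; inactive means the rest.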 The set was probably picked from earlier hits. This excerpt belongs to a sample that is enriched for actives.

Each compound was assayed against Carboxy-terminal domain RNA polymerase II polypeptide A small phosphatase 1 (Homo sapiens) (UniProt Q9GZU7) (assay: SCP1 dephosphorylation blockade at one dose – biochemical, colorimetric, single concentration, confirmation (AID 540281;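 further: plate controls were DMSO with enzyme for no effect and buffer wells lacking enzyme for full effect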)). Conditions: recombinant SCP-1 catalytic domain, phosphate release, malachite green absorbance; at 20 µM; stronger effect = higher value.
Chain of Carboxy-terminal domain RNA polymerase II polypeptide A small phosphatase 1 (Homo sapiens) (Q9GZU7 76-261 limits assumed): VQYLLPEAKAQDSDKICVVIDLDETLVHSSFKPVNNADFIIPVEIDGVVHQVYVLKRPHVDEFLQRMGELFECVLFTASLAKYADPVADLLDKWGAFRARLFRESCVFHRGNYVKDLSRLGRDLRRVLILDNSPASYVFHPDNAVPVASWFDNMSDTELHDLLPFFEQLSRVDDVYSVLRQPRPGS
Procedure, shortened: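 assay system = SCP-1 catalytic fragment (residues 76-261) | timing = Enzyme–substrate reaction 45 min, room temperature | measured by = colorimetric absorbance at 630 nm of released free orthophosphate | also added = Phospho-17-mer peptide substrate | compound dosing = single 20 µM final compound concentration, 1.0% DMSO | medium = Acidic Tris acetate with 10 mM MgCl2 and Tween-20, pH 5.5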

SMILES | inhibition
COc1ccccc1N=C1SCCCN1C | 81.9% (active)
O=c1[nH]c(=O)n(CCc2ccc(F)cc2)c(O)c1/C=N/N1CCCCC1 | 34.8% (active)
O=C(O)CCn1cc(C=C2C(=O)NC(=S)NC2=O)c(-c2cccc(Br)c2)n1 | 40% (active)
